For this data set, the system named is MS2 coat protein. Description: apparent Kd, MS2 coat protein; higher = weaker binding; RNA-MaP array; FMN 200 µM where present. In a few lines: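 Designs were transcribed by stalled E. coli RNA polymerase on Illumina sequencing-chip clusters. They were titrated with SNAP-549-labelled MS2 coat protein from 0.7 or 1.5 nM, doubling to 3 µM, without and then with constant ligand. Buffer: 100 mM Tris-HCl pH 7.5, 80 mM KCl, 4 mM MgCl2, BSA, DTT, yeast tRNA, Tween-20. Green signal was normalised to red-channel RNA signal and control-cluster median Fmax. Apparent Kd is the median of filtered per-cluster binding-curve fits.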

Setting [1] is: designed as: ON switch for flavin mononucleotide, no ligand.
Setting [2] is: ligand present: flavin mononucleotide, designed as: ON switch for flavin mononucleotide.
Where [3] appears, read: designed as: OFF switch for flavin mononucleotide, no ligand.
Where [4] appears, read: ligand present: flavin mononucleotide, designed as: OFF switch for flavin mononucleotide.

For the sequence “AGUGUCAUCGAGAAGGCCUCAACAUGAGGAUCACCCAUGUUGUAAUAUGGGAGGAUAUCGAUGAUACAGCUACGUUUCGUAGCC”, the “apparent Kd” value runs as follows: under setting [1], 0.0195 µM; under setting [2], 0.00591 µM.
Take “AUAUGAAAGAUAGGAUAUACUGAGGUUGAAUGGGUAGAAGGAUCGAUAGGGAAGAAUACAUGAGGAUCACCCAUGUUGUGGAUU”: the “apparent Kd” value came out at 0.0817 µM under setting [1] and 0.0519 µM under setting [2].
The corresponding values for “UAUUUUAACUAAGGAUAUCUAUAUUAUUUUGAAACAUGAGGAUCACCCAUGUUCAUGGGAUUAUAGGAGAAGGUAGAUGAAUAA” are 0.0146 µM and 0.00954 µM.
For the sequence “UUUCCUGAAGGAUAUUAAGAGCCAGACAUGAGGAUCACCCAUGUUCCUACAACGAACCUCUAAGAAGGUCAGGGCU”, the “apparent Kd” value reads like this: under setting [3], 0.0209 µM; under setting [4], 0.021 µM.
The matching figures for “UAAUAAAACGAUCGGCGAUCCAUACAUGAGGAUCACCCAUGUAGAAGGCACUCUACAAAGUAGAGUGAGGAUAUACGAGAUCGA”: 0.00785 µM and 0.105 µM.
As for “GUAGCAUACCAAGGAUAUUCAGGGCUUGGAUAGACAUGAGGAUCACCCAUGUGGCGAAAGCCUAGGGAGAAGGUGGAAUGCUAC”, the “apparent Kd” value worked out at 0.0167 µM under setting [1] and 0.0152 µM under setting [2].
As for “UAAAAGACUAGCAACUAUCUCCACAUGAGGAUCACCCAUGUCUAGGAUAUGAGCAGCAAAGCUGCUUAGAAGGAGACGCUAGUC”, the “apparent Kd” value is 0.00667 µM under setting [3] and 0.00688 µM under setting [4].
The matching figures for “GACUGACGAGGAUAUACAUGAGGAUCACCCAUGUAAGAUCAGCGACUUCGGUCGCAAUGUAGAAGGCGUCAGUC”: 0.0282 µM and 0.326 µM.
Regarding “UUAAUUCUGAUUCUUGAAAUACAUGAGGAUCACCCAUGUUCACAGGAUAUUGAUUAUGUUAGUAACAAGAAGGGUGUAACAUAU”, the “apparent Kd” value is 0.0306 µM under setting [3] and 0.0856 µM under setting [4].
The corresponding values for “AAAUUGUCAGGAUAUCCUGCUAUACGCAAUAUGUAUUCACGGGAGAAGGGACAUGAGGAUCACCCAUGUUUGAA” are 0.0215 µM and 0.03 µM.
As for “UUGAUGUCAUCAGGAUAUAGUAUUUAAGACAUAUCUUCUUUCAAACAUGAGGAUCACCCAUGUCGCUAGAAGGGAUGAUUGAUU”, the “apparent Kd” value was 0.0173 µM under setting [3] and 0.0154 µM under setting [4].
For “CCUAAGGACACAGGAUAUAGCGUGGCGGCUGGACUCCAACGGCGAACGGCGCUAGAAGGGUGACCACAUGAGGAUCACCCAUGU”, the “apparent Kd” value by setting is: under setting [1], 0.495 µM; under setting [2], 0.206 µM.
The corresponding values for “CCAUAACAUGAGGAUCACCCAUGUCGACUAAAUCAAGGAUAUGGGAACGCGCAAGCAAAACCAGAAGGUGAGGUCC” are 0.255 µM and 0.236 µM.
In the case of “CACAUUUUAACAGGAUAUGUAUGGUUGCUUAUUAUUGCAAAUUCAAUUAUUACAGAAGGGUUAUACAUGAGGAUCACCCAUGUG”, the “apparent Kd” value reads like this: under setting [1], 0.0265 µM; under setting [2], 0.0168 µM.
The matching figures for “AGAAAGAAGCAAGGAUAUUGUAAAAUUAAUGUACAAGAAGGUGCUGUUUAUGUCUCUUAACAUGAGGAUCACCCAUGUAUUGGU”: 0.0686 µM and 0.0459 µM.
On to “UAGAUUUAUGUAGGAUAUACAUUUUUUAUGUAUGUAGAAGGACAUGAGGAUCACCCAUGUAAAUAAAUAUUAAAUAUCAUAAUU”, for which the “apparent Kd” value under setting [3] stood at 0.0304 µM and the “apparent Kd” value under setting [4] came out at 0.0238 µM.
For “AGAAGGCUACAGAAGGGACACACACGGCGGGAGUCAGGAUAUGUAGAGAAAACGUUACAUGAGGAUCACCCAUGUAGACCUUCC”, the “apparent Kd” value stood at 0.123 µM under setting [1] and 0.0199 µM under setting [2].
For the sequence “UUCAGCUCGUGAGGAUAUACAUGUGCUGGAAACAGCAUUAUAUUUUUCACAUGAGGAUCACCCAUGUAGAAGGCACGAGCUGAG”, the “apparent Kd” value was 0.0157 µM under setting [3] and 0.0273 µM under setting [4].
Turning to “UCUUCACAUGAGGAUCACCCAUGUGAGGAUAUGGAUUCGCUGGCCGUAGCCAGUGGAUCCAGAAGGCGCAUGAU”, the “apparent Kd” value came to 0.0238 µM under setting [3] and 0.025 µM under setting [4].
For the sequence “ACAGCACGAGGAUAUACAUGAGGAUCACCCAUGUCUGAGGGAAGGCGAACGCCCUUGUGUAGAAGGCGUUGAUC”, the “apparent Kd” value under setting [3] was determined as 0.0914 µM and the “apparent Kd” value under setting [4] was 0.112 µM.
Take “GCGUCAGAAUUAAUUGUGACAGGCAGAAGGCCAUAUCUUAUGUCAGACAUGAGGAUCACCCAUGUGGAGGAUAUGCAGUUACAC”: the “apparent Kd” value is, setting by setting: under setting [3], 0.0115 µM; under setting [4], 0.0191 µM.
The corresponding values for “UAUAUAUAGUAAGGAUAUGUAUAUUUUUUAUAAACAGAAGGUACUGACAUGAGGAUCACCCAUGUUUUAGUGUGGGCAUGUAGA” are 0.0793 µM and 0.122 µM.
The matching figures for “GGUCAUCAAGUCAGGAUAUCGUCUGGUCAAUCAGGCGAGAAGGGACAUGAGGAUCACCCAUGUCGACUCAUCAG”: 0.0339 µM and 0.139 µM.
The matching figures for “GGAAAUCAUGUAGGAUAUGCAUGGCGAAGCUACGCAGAAGGACAUGAGGAUCACCCAUGUUAUAGCGUUCGAGAAAGGAUGCAA”: 0.0201 µM and 0.0879 µM.

As a reminder, the apparent Kd is a dissociation constant that holds for the conditions of the assay.

Values taken from the EternaBench riboswitch data.
